Data reported in ChEMBL document CHEMBL2203101, “Molecular hybridization of bioactives: synthesis and antitubercular evaluation of novel dibenzofuran embodied homoisoflavonoids via Baylis-Hillman reaction” (Bioorg Med Chem Lett, 2012).
Converted amounts (≈) assume the structure as drawn.

Tests used:
[1] = Lipophilicity, log P of the compound; assay type: physicochemical; conditions: octanol/water
[2] = system: Mycobacterium tuberculosis; assay: Antimycobacterial activity against Mycobacterium tuberculosis H37Rv ATCC 27294 after 28 days by agar dilution method; assay type: functional; conditions: H37Rv ATCC 27294, 672 h
Method in brief: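 Compounds and reference drugs were tenfold serially diluted into Middlebrook 7H11 agar with OADC supplement. The inoculum came from fresh 7H11/OADC slants, was adjusted to 1 mg/mL (wet weight) in 0.05% Tween 80 saline, and was diluted 10^-2 to give 10^7 cfu/mL. Bacterial suspension was spotted onto the drug-containing agar tubes, incubated at 37 C, and final readings were taken after 28 days.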

Compound | logP [1] | MIC [2] [µg/mL]
COc1cccc2c1OC/C(=C\c1ccc3oc4ccccc4c3c1)C2=O | 3.56 | 25 (≈ 70.2 µM)
CC(C)(C)c1ccc2c(c1)C(=O)/C(=C/c1ccc3oc4ccccc4c3c1)CO2 | 5.39 | 25 (≈ 65.4 µM)
O=C1/C(=C/c2ccc3oc4ccccc4c3c2)COc2ccc(F)cc21 | 3.84 | 12.5 (≈ 36.3 µM)
O=C1/C(=C/c2ccc3oc4ccccc4c3c2)COc2ccc(Br)cc21 | 4.51 | 12.5 (≈ 30.8 µM)
O=C1/C(=C/c2ccc3oc4ccccc4c3c2)COc2ccc3ccccc3c21 | 4.68 | 25 (≈ 66.4 µM)
O=C1/C(=C/c2ccc3oc4ccccc4c3c2)COc2c1ccc1ccccc21 | 4.68 | 25 (≈ 66.4 µM)
O=C1/C(=C/c2ccc3oc4ccccc4c3c2)COc2ccc3oc4ccccc4c3c21 | 4.35 | 25 (≈ 60 µM)
O=C1/C(=C/c2ccc3oc4ccccc4c3c2)COc2ccc3[nH]c4ccccc4c3c21 | 4.38 | 25 (≈ 60.2 µM)
O=C1/C(=C/c2ccc3oc4ccccc4c3c2)COc2ccccc21 | 3.69 | 25 (≈ 76.6 µM)
COc1ccc2c(c1)C(=O)/C(=C/c1ccc3oc4ccccc4c3c1)CO2 | 3.56 | 25 (≈ 70.2 µM)
Cc1ccc2c(c1)C(=O)/C(=C/c1ccc3oc4ccccc4c3c1)CO2 | 4.17 | 25 (≈ 73.4 µM)
CC[C@@H](CO)NCCN[C@@H](CC)CO [ETHAMBUTOL] |  | 3.13 (≈ 15.3 µM)
NNC(=O)c1ccncc1 [ISONIAZID] |  | 0.1 (≈ 0.729 µM)
NC(=O)c1cnccn1 [PYRAZINAMIDE] |  | 50 (≈ 406 µM)
